# Source: PubChem (Broad Institute)
# Shown are actives, neighbours in structure and some others; about 2.6% of the full set was active somewhere.
# miR122 inh = miR-122 inhibition in Huh7 cells | activation (reporter increase), % at 12.5 µM | Huh7 miR-122 Renilla luciferase sensor, 48 h; neutral wells = 0, positive control = 100 | hit rate 0.3% among 340,000;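 active = mean replicate activation score at least 90 and every replicate individually at or above 90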;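 also: higher luciferase means less miR-122 activity so hits act as miR-122 inhibitors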
# Vif inh = HIV Vif inhibition; HEK293T cells, Vif self-association by quenched fluorescence, imaging, 24 h; inhibition, % at 7.49 µM; hit rate 0.35% among 340,000; in the data active = inhibition above about 50%, passing the limit was not always enough
# rRNA inh HTS = inhibits bacterial ribosomal RNA function over humanized ribosomes | E. coli WT GFP vs humanized-ribosome RFP mutants, fluorescence, 24 h; active compounds read low; DMSO median 0, no signal -100 | hit rate 1.6% among 350,000 | GFP signal change (wild-type ribosome), % (test concentration not listed);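 active = significant combined selectivity score with lowered wild-type GFP, culture density cut under 30%, mutant RFP and density less affected; inactive = any of these conditions unmet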
# FN deposit inh = fibronectin deposition inhibition; inhibition, % at 12.6 µM; AH1F fibroblasts, Alexa488-fibronectin deposition fluorescence, overnight; hit rate 0.086% among 350,000;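 active = mean inhibition across replicates of 30% or more, regardless of how many single replicates reach that level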;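 also: positive control wells lacked labelled fibronectin entirely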
#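 Material: AH1F fibroblast monolayer depositing Alexa488-labelled fibronectin into matrix / Amount: 10000 AH1F cells per well / Signal: fluorescence 485/525 nm / Medium: DMEM, 2% serum / Compound: single dose, pinned / Incubation: 1 h cell adhesion before compound, then overnight fibronectin incubation / Reagent: Alexa488-FN, 24 nM final / Read-out: inhibition of fibronectin deposition signal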
# S100A4 inh HTS = blocks human S100A4 binding to myosin IIA peptide | S100A4/TAMRA-MyoIIA peptide fluorescence polarization | inhibition, % at 10.7 µM | hit rate 0.14% among 360,000;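 active = mean inhibition of at least 70% across replicates, with every replicate also reaching that level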
# Target sequence (P26447 whole entry, looked up): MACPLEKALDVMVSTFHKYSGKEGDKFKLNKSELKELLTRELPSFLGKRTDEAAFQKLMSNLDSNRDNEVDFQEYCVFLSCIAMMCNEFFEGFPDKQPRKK
#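 incubation = readout 5 min after mixing, signal stable up to 60 min | system = S100A4 monomer protein | buffer or medium = HEPES pH 7.2 with CaCl2, KCl, NaCl, DTT, Triton | benchmarks = neutral control DMSO, positive control TFP | also added = fluorescent myosin IIA peptide, 5 nM | compound dosing = one concentration per compound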
# Env fusion inh = blocks HIV Env-driven cell-cell fusion; hit rate 1.1% among 360,000; inhibition, % at 12.3 µM; HeLa-JRFL Env/CEM21 cell fusion, luciferase;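 active = mean replicate inhibition score of at least 50 and every replicate individually at or above 50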;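 also: 0% = plate neutral controls and 100% = maraviroc near 300 nM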
# Starred values were filed as active, the others as inactive; . = no result given; [ ] = remark or other dose.
SMILES,miR122 inh,Vif inh,rRNA inh HTS,FN deposit inh,S100A4 inh HTS,Env fusion inh
CCOc1cccc2sc(N(CCCN(C)C)C(=O)c3ccc(S(=O)(=O)N(CC)Cc4ccccc4)cc3)nc12,-9,-7,-54,19,1,-7
CN1c2ccc(-c3cccc(C#N)c3)cc2[C@H]2[C@H](CCN2S(=O)(=O)c2ccccc2F)[C@H]1CO,58[16.7 µM],.,-5,6,123*,.
COc1ccc(CN(C)C[C@@H]2OCCCC[C@H](C)Oc3ccc(NS(=O)(=O)c4ccc(C)cc4)cc3C(=O)N([C@@H](C)CO)C[C@@H]2C)cc1,-8[16.7 µM],.,-1,.,1,-8[16.7 µM]
CCN(c1ccccc1)S(=O)(=O)c1ccc(Cl)c(NC(=O)CSc2nncs2)c1,.,-3,.,1,.,6
CCC(C)(C)NC(=O)C(c1ccc(C)cc1)N(CC1CCCO1)C(=O)c1csnn1 (stereo not given),.,-1,2,-1,-3,72*
COc1cc(C(N)=O)cc(Br)c1OCc1ccccc1,.,-6,-28*,9,1,-27
O=C(N/N=C/c1ccc[nH]1)c1cc(-c2cccs2)nc2ccccc12,-1,20,-24*,1,-3,-2
O=C(C[C@@H]1C[C@H]2c3cc(NC(=O)c4ccc5c(c4)OCO5)ccc3O[C@H]2[C@H](CO)O1)NC1CCCCC1,-2[16.7 µM],.,-14,.,1,-14[16.7 µM]
O=C(O)CC/C(=N\Nc1ccc(Cl)cc1)c1cccs1,16,0,-28*,9,-2,9
COc1ccc([C@@H]2[C@@H]3C(=O)N(C(C)(C)C)C(=O)[C@@H]3[C@]3(CC(C)C)C(=O)N(c4cccc(F)c4)C(=O)N23)cc1,.,-2,22,-7,-6,99*
CC(=O)c1cccc(NC(=O)NC2CC3CCCC(C2)N3CC(C)C)c1 (stereo not given),-7,54*,.,8,.,13
CC(C)C#Cc1cnc2c(c1)C(=O)N([C@@H](C)CO)C[C@@H](C)[C@@H](CN(C)C(=O)Nc1cccc(F)c1)O2,20[16.7 µM],.,-1,-5,34,3[16.7 µM]
O=C(CN1c2ccccc2Sc2ccccc21)NNC(=O)Nc1cccc(Cl)c1,113*,-1,.,-2,3,22
O=C1CCC(c2ccccc2)c2ccccc21 (stereo not given),1,17,1,-8,-1,-3
CC1CC(C)CN(S(=O)(=O)c2ccc(Oc3ccc([N+](=O)[O-])cc3)cc2)C1 (stereo not given),-5,1,.,-6,.,56*
C[C@@H]1CCCCO[C@@H](CN(C)C(=O)Nc2ccccc2)[C@@H](C)CN([C@@H](C)CO)C(=O)c2cc(NC(=O)Nc3cccc4ccccc34)ccc2O1,.,.,0,-2,-7,6[16.7 µM]
COc1cc(/C=C/C(=O)O)ccc1O,-1,10,.,.,1,.
COc1c2ccoc2nc2c(OC)cccc12,-11,-4,-22*,9,-11,.
O=C(COc1ccccc1F)NNC(=O)c1cccc(-n2cccc2)c1,1,21,-44*,.,-2,-136
COc1ccc(Nc2nc(C(=O)N3CCc4cc(OC)c(OC)cc4C3)cs2)cc1,.,-2,-39*,1,-10,23
CCOc1ccc2nc(NC(=O)CN3CCC(n4nnc5cc(C(F)(F)F)ccc54)CC3)sc2c1,0,.,.,9,.,50*
COc1ccccc1C(=O)NNC(=O)c1nn(Cc2ccccc2)c(=O)c2ccccc12,.,0,-24*,11,19,-7
CCN1C(=O)[C@H]2[C@@H](c3ccc(C)cc3)N3C(=O)N(c4ccc(C)cc4)C(=O)[C@@]3(CC)[C@H]2C1=O,-5,-2,3,3,1,1
COCCn1c(C)cc(C(=O)CSc2nnnn2C2CCCC2)c1C,.,-5,-8,-3,3,60*
CCC(=O)N1CC2(CN(C(C)=O)C2)c2c([nH]c3cc(OC)ccc23)[C@@H]1CO,.,.,5,-3,9,.
COc1ccc(S(=O)(=O)Nc2ccc3c(c2)CC(=O)N([C@@H](C)CO)C[C@H](C)[C@H](CN(C)S(=O)(=O)c2cccs2)O3)cc1,3[16.7 µM],.,-3,-1,2,80*[16.7 µM]
O=C(COc1ccc2ccccc2c1)Nc1nccs1,.,-2,-22*,-8,4,-8
COc1ccccc1C#Cc1cnc2c(c1)C(=O)N([C@@H](C)CO)C[C@@H](C)[C@@H](CN(C)C(=O)c1ccc3c(c1)OCO3)O2,-25[16.7 µM],.,-1,1,1,13[16.7 µM]
Fc1ccc(CN2CCN(c3ncnc4scc(-c5ccccc5)c34)CC2)cc1,-4,-7,-52,-1,-5,24
